Screening results: PubChem BioAssay, several laboratories
WT yeast gro inh – growth inhibition of WT strain, primary screen, mitochondrial fusion inhibitor project, WT and mutant strains, chemical genetic | mitochondrial fusion phenotypic screen | inhibition, % at 10 µM | hit rate 2.1% among 190,000; in the data active means inhibition above about 58%; tested in S. cerevisiae
p47phox inh – p47phox/p22phox peptide binding inhibitors, primary screen, biochemical, uHTS, NADPH oxidase regulatory subunit | fluorescence polarization, 2 h | inhibition, % at 24.7 µM | hit rate 0.53% among 220,000 | AID 1274, 2008;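 active means inhibition above about 30%, limit read from the data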
14-3-3 Bad PPI – inhibitors of 14-3-3 zeta/Bad binding, primary screen, biochemical, TR-FRET, bovine 14-3-3 zeta | inhibition, % at 21.7 µM | hit rate 0.71% among 220,000 | TR-FRET 14-3-3zeta/Dy647-pBad peptide displacement, 1 h | AID 781, 2007 | 14-3-3 protein zeta/delta (Bos taurus), P63103;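 active means inhibition above about 70%, limit read from the data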
KCC2 mod – KCC2 cotransporter modulators, thallium flux, primary screen, cell-based, HEK293 KCC2, FluoZin-2 fluorescence, MLSMR | Solute carrier family 12 member 5 (Homo sapiens), Q9H2X9 | KCC2 cells, thallium flux FluoZin-2 fluorescence | B-score of Tl+ flux slope (higher = more flux/activation; lower = inhibition) at 10 µM | hit rate 2.2% among 190,000 | AID 1456, 2008;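 active means thallium flux slope and its plate-corrected score both differing from the plate sample mean at a set confidence after two filtering rounds, in either direction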;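 further: slope of fluorescence scaled to starting intensity during 10 to 20 s after thallium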
ROMK mod – ROMK potassium channel modulators, primary screen, cell-based, thallium flux, MLSMR library | Tet-inducible ROMK, thallium flux fluorescence; actives lie on both sides | B-score at 10 µM | hit rate 2% among 130,000 | AID 1918, 2009;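 active means signal ratio slope over the read window, or its plate-corrected B-score, at least 3 SD from the plate mean, either direction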;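 further: B-score of the F/F0 ratio slope over 7 to 12 s after thallium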
Target sequence (P48048 whole entry, looked up): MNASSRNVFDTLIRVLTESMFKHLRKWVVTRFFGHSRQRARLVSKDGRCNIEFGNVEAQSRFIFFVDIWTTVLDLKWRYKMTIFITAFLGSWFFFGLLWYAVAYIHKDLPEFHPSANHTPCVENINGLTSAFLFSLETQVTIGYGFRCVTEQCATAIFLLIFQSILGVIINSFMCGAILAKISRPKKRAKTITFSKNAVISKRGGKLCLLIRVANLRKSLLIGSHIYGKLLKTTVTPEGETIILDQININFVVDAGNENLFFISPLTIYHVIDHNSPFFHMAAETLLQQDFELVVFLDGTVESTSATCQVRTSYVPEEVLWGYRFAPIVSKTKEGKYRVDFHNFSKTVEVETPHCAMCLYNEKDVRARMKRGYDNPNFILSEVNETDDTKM
RBBP9 inh – human RBBP9 inhibitors, primary screen, biochemical, fluorescence polarization, FP-Rh probe, HTS; Serine hydrolase RBBP9 (Homo sapiens), O75884; recombinant RBBP9; inhibition, % at 7.94 µM; hit rate 0.2% among 220,000;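 active means inhibition above the campaign mean of all tested compounds plus 3 SD, cut at about 14% in these data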
Target sequence (O75884 whole entry, looked up): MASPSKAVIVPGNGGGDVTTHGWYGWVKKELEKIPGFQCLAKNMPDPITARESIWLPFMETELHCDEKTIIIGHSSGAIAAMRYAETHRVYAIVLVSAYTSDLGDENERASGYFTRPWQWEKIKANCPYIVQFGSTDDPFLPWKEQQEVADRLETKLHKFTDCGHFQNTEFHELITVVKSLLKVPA
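Assay system: recombinant human RBBP9; Reagent: Serine-hydrolase probe FP-Rh, 375 nM pre-mixing; Doses: 7.94 µM single dose, 0.794% DMSO; Incubation: 30 min then 45 min, 25 °C; Detection: fluorescence polarization (mP), excitation 525 nm, emission 598 nm; Evaluation: percent inhibition from mP, scaled between DMSO and no-protein wells.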
Of the large screens only hits and unclear results are named; the others gave an inactive call; [ ] = another dose, or the depositor's remark. Sampled rows, rich in hits. Any-hit rate of the full collection: about 5.8%.

CCOC(=O)Cc1csc(NC(=S)NC(=O)c2ccccc2C)n1	KCC2 mod 29 (no result: ROMK mod)
Cc1nc(NCCc2ccc(S(N)(=O)=O)cc2)c2c(C)c(C)sc2n1	KCC2 mod 21
C(=N\N(Cc1ccccc1)c1ccccc1)/c1cccnc1	WT yeast gro inh 74
O=C(NC(=S)N1CCN(c2ccc(C(F)(F)F)cc2[N+](=O)[O-])CC1)c1cccs1	KCC2 mod 64 (no result: ROMK mod)
COc1ccc(-c2nc(CC(=O)O)cs2)cc1OC	14-3-3 Bad PPI 81
COc1ccc2nc(/N=C/c3c(C)[nH]n(-c4ccc(C)cc4)c3=O)sc2c1	p47phox inh 34, KCC2 mod 54 (no result: ROMK mod)
COc1cc(NC(=O)c2ccc(C(C)(C)C)cc2)c(OC)cc1NC(=O)CN1CCCCC1	WT yeast gro inh 70
C=CCn1c(=S)[nH]c2scc(-c3cccs3)c2c1=O	KCC2 mod 89, ROMK mod 3.5
CC(C)OC(=O)/C(=C\c1cccc2ccccc12)NC(=O)c1ccccc1	none (no result: ROMK mod)
CC(=O)Nc1ccc(-n2cc(-c3ccccc3)[nH]c2=S)cc1	none
CC1CCN(S(=O)(=O)c2ccc(N/N=C(/C#N)C(N)=O)cc2)CC1	WT yeast gro inh 78 (no result: KCC2 mod, ROMK mod)
O=C(COc1ccccc1Br)Nc1ccccc1C(F)(F)F	none (no result: KCC2 mod, ROMK mod)
O=C(NCc1ccco1)C1CCCN1C(=O)Nc1ccccc1Cl (centres undefined)	none
Cc1cc(-c2csc3nc[nH]c(=S)c23)cc(C)c1C	KCC2 mod 85.1, ROMK mod 5.18 (no result: p47phox inh)
Fc1cccc2sc(Nc3nc4ccccc4s3)nc12	KCC2 mod 12
C=CCN1C(c2ccccc2)=CS/C1=C(\C#N)c1nnc2n1CCCCC2	none (no result: ROMK mod)
CCCCOC(=O)Nc1ccc(OC)cc1S(=O)(=O)N1CCOCC1	KCC2 mod -3.3 (no result: ROMK mod)
Cc1cccc(N2CCN(C(=O)c3ccncc3)CC2)c1C	none (no result: ROMK mod)
Cc1ccc(OCCSc2nc(NC(C)C)nc(NC(C)C)n2)cc1	WT yeast gro inh 72
CCOC(=O)CC(NS(=O)(=O)Cc1ccccc1)c1ccc(C)cc1 (centres undefined)	none
CCOc1ccc(NC(=S)N(CCOC)C(C)c2ccco2)cc1 (centres undefined)	none (no result: WT yeast gro inh, ROMK mod)
Cc1cc(N=NC(=O)c2ccccc2O)c2ccccc2c1O	KCC2 mod -3.5
COc1ccc(C(=O)/C(C#N)=N/Nc2cccc([N+](=O)[O-])c2)cc1	KCC2 mod -5, ROMK mod 7.6
CCCCN(C(=O)NC(=O)Nc1ccc(C)cn1)S(C)(=O)=O	none (no result: ROMK mod)
CCCN(C(=O)c1ccco1)c1nnc(-c2ccccc2C)s1	none
CC(C)c1cc(N2CCC(=O)NC2=O)cc(C(=O)O)c1O	none
CC(C)CCN(C(=O)COc1ccc(C#N)cc1)c1c(N)n(Cc2ccccc2)c(=O)[nH]c1=O	none
COc1cc(CNc2ccccc2SC)ccc1O	14-3-3 Bad PPI 77 (no result: KCC2 mod)
O=C(NCCN1CCCCC1)c1ccc(Oc2cc(Cl)cc(Cl)c2)o1	p47phox inh 30.4 (no result: WT yeast gro inh, ROMK mod)
CCOC(=O)c1[nH]c2ccc(Cl)cc2c1NC(=O)/C=C/c1ccc2c(c1)OCO2	none
Cc1ccc(-c2csc(N3C(=N)SCC3=O)n2)cc1	none (no result: WT yeast gro inh, ROMK mod)
O=C(O)CNS(=O)(=O)c1ccc(C2CCCCC2)cc1	none
CCOc1ccc(C2/C(=C(/O)c3ccccc3)C(=O)C(=O)N2CCCN(C)C)cc1OC (centres undefined)	none (no result: WT yeast gro inh, p47phox inh, 14-3-3 Bad PPI)
Cc1ccc(S(=O)(=O)c2c(C)nn(C(C)(C)C)c2OC(=O)CC(C)C)cc1	WT yeast gro inh 70
CC(=O)c1cccc(NC(=O)CSc2ccc(-c3ccc4c(c3)OCO4)nn2)c1	none (no result: ROMK mod)
C/C(=N\NC(=O)c1csc(C)c1C)c1ccco1	none
Cc1cccc(-n2ncc3c(N4CCCc5ccccc54)ncnc32)c1	WT yeast gro inh 71
CCOC(=O)c1c(C)[nH]c(C)c1C(=O)COC(=O)/C=C/c1cccc(C(F)(F)F)c1	WT yeast gro inh 58
Cc1ccc(NC(=O)c2cc(-c3ccccc3)nn2-c2ccccc2)c(Br)c1	WT yeast gro inh 64.6
COc1ccc(OC)c(S(=O)(=O)Nc2cc(C(=O)O)ccc2N2CC3CC(C2)c2cccc(=O)n2C3)c1 (centres undefined)	none
Cc1nn(Cc2c(F)c(F)c(F)c(F)c2F)c(C)c1NC(=O)c1cccc(COc2ccc(Cl)cc2)c1	none
CC1COC(Cn2c3ccccc3c3ccccc32)O1 (centres undefined)	none (no result: WT yeast gro inh, ROMK mod)
O=C(Nc1ccc(OC(F)(F)F)cc1)C1CCCN(S(=O)(=O)c2cccnc2)C1 (centres undefined)	14-3-3 Bad PPI 82
COc1ccccc1/C=C/C=N/N1CCN(Cc2ccc(Cl)cc2)CC1	14-3-3 Bad PPI 74
CCn1ccnc1CN(C)Cc1cn(-c2cc(C)ccc2C)nc1-c1ccccc1	WT yeast gro inh 61.2 (no result: KCC2 mod)
Cc1nn(Cc2ccccc2)c(C)c1C(=O)NCCN1C(=O)S/C(=C\c2ccccc2)C1=O	p47phox inh 30 (no result: ROMK mod)
O=C(Nc1nnc(-c2ccccc2)o1)c1ccc(Cl)cc1	KCC2 mod 64, ROMK mod 10
COCCN(C(=S)Nc1c(C)cc(C)cc1C)C(C)c1cccs1 (centres undefined)	WT yeast gro inh 65
COc1ccc(-c2noc(CN3CCCC(OCc4ccccn4)C3)n2)cc1 (centres undefined)	none (no result: WT yeast gro inh, ROMK mod)
Cc1ccc(-n2cc(CN(C)Cc3nccn3C)c(-c3ccc(F)cc3)n2)cc1	WT yeast gro inh 76.4 (no result: KCC2 mod)
O=C(Cc1ccc(F)cc1)N(c1ccc(F)cc1)C1C=CS(=O)(=O)C1 (centres undefined)	p47phox inh 35 (no result: ROMK mod)
N#CCCN(Cc1cccnc1)C(=S)NC1CC2C=CC1C2 (centres undefined)	none (no result: WT yeast gro inh, KCC2 mod, ROMK mod)
CCOC(=O)/C(C#N)=C/c1ccc(OC(=O)c2ccccn2)cc1	14-3-3 Bad PPI 81[fluorescence artefact?] (no result: ROMK mod)
CCOC(=O)c1cc2c(ccn2C)n1Cc1ccccc1C	none
Nc1nc(C2C(=O)CCCC2=O)cs1	14-3-3 Bad PPI 71 (no result: ROMK mod)
CCOC(=O)c1c(C)[nH]c(C(=O)COC(=O)c2cnc(C)cn2)c1C	14-3-3 Bad PPI 80 (no result: ROMK mod)
C=CCn1c(SCc2c(C)noc2C)nc2ccccc2c1=O	none
Oc1ccc(/C=N/NC(=S)NCc2ccco2)cc1	none (no result: ROMK mod)
O=C(COC(=O)c1ccc(Cl)cc1O)NC(=O)C1CCCCC1	none
COc1cc(C)nc(OCCNC(=O)COc2ccc(Cl)cc2Cl)n1	none (no result: KCC2 mod, ROMK mod)
CCOc1ccc2nc(COC(=O)c3ccncc3)c(C(=O)c3ccccc3)[n+]([O-])c2c1	none (no result: WT yeast gro inh, KCC2 mod, ROMK mod)
COc1ccc(C(=O)NCC(=O)OCC(=O)c2ccc3c(c2)NC(=O)CO3)cc1	none
